{"source": "ChEMBL document CHEMBL4251731", "about": "“Combined Acylselenourea-Diselenide Structures: New Potent and Selective Antitumoral Agents as Autophagy Activators” (ACS Med Chem Lett, 2018)", "key": {"MCF7 [1]": {"tested_on": "MCF7", "test": "Induction of apoptosis in human MCF7 cells assessed as increase in subdiploid population at 10 uM after 24 hrs in presence of pan-caspase inhibitor Z-VAD-FMK by TUNEL assay", "type": "functional, cell-based"}, "MCF7 [2]": {"tested_on": "MCF7", "test": "Upregulation of Beclin1 expression in human MCF7 cells at 10 uM after 24 hrs by Western blot analysis", "type": "functional, cell-based", "procedure,_shortened": "(§1)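 MCF-7 cells exposed to 10 μM compound for 24 h; autophagy markers Beclin1 and LC3B assessed by Western blot.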"}, "[3]": {"test": "Selectivity index, ratio of GI50 for human BEAS2B cells to GI50 for human HTB-54 cells", "type": "toxicity", "settings": "BEAS-2B cells versus HTB-54 cells, read-out: RatioGI50", "procedure,_shortened": "(§2)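 Selectivity index computed as GI50 in the nonmalignant line divided by GI50 in the homologous cancer line (184B5/MCF-7 for breast; BEAS-2B/HTB-54 for lung), GI50 from 72 h MTT.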"}, "MCF7 [4]": {"tested_on": "MCF7", "test": "Induction of apoptosis in human MCF7 cells assessed as increase in subdiploid population at 10 uM after 24 hrs in presence of PI3K inhibitor wortmannin by TUNEL assay", "type": "functional, cell-based"}, "MCF7 [5]": {"tested_on": "MCF7", "test": "Cell cycle arrest in human MCF7 cells assessed as accumulation at S-phase at 10 to 20 uM after 24 to 72 hrs by TUNEL assay relative to control", "type": "functional"}, "[6]": {"test": "Selectivity index, ratio of GI50 for human 184B5 cells to GI50 for human MCF7 cells", "type": "toxicity", "settings": "184B5 cells versus MCF7 cells, read-out: RatioGI50", "procedure,_shortened": "as §2"}, "K562": {"tested_on": "K562", "test": "Cytotoxicity against human K562 cells assessed as growth inhibition after 72 hrs by MTT assay", "type": "functional", "settings": "K562, 72 h", "procedure,_shortened": "(§3)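 MTT growth assay; each compound first tested at five concentrations from 0.01 to 100 μM for 72 h, with further dilutions for some compounds. GI50 taken as concentration reducing growth by 50% versus control.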"}, "MCF7 [7]": {"tested_on": "MCF7", "test": "Potency index, ratio of cisplatin GI50 to compound GI50 for human MCF7 cells", "type": "functional"}, "MCF7 [8]": {"tested_on": "MCF7", "test": "Cell cycle arrest in human MCF7 cells assessed as increase in sub-G1 population at 10 uM after 6 hrs by TUNEL assay", "type": "functional, cell-based", "procedure,_shortened": "(§4)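 MCF-7 cell cycle distribution by flow cytometry after increasing concentrations (1 to 20 μM) for 24 h, or 10 μM over a time course (6 to 48 h); sub-G1 (hypodiploid), S and G2/M fractions scored.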"}, "Calu-1": {"tested_on": "Calu-1", "test": "Cytotoxicity against human HTB-54 cells assessed as growth inhibition after 72 hrs by MTT assay", "type": "functional", "settings": "Calu-1, 72 h", "procedure,_shortened": "as §3"}, "MCF7 [9]": {"tested_on": "MCF7", "test": "Cell cycle arrest in human MCF7 cells assessed as increase in sub-G1 population at 1 uM after 24 hrs by TUNEL assay", "type": "functional, cell-based", "procedure,_shortened": "as §4"}, "CCRF-CEM [10]": {"tested_on": "CCRF-CEM", "test": "Cytotoxicity against human CCRF-CEM cells assessed as growth inhibition after 72 hrs by MTT assay", "type": "functional", "procedure,_shortened": "as §3"}, "MCF7 [11]": {"tested_on": "MCF7", "test": "Cytotoxicity against human MCF7 cells assessed as growth inhibition after 72 hrs by MTT assay", "type": "functional", "settings": "MCF7, 72 h", "procedure,_shortened": "as §3"}, "CCRF-CEM [12]": {"tested_on": "CCRF-CEM", "test": "Potency index, ratio of cisplatin GI50 to compound GI50 for human CCRF-CEM cells", "type": "functional"}, "MCF7 [13]": {"tested_on": "MCF7", "test": "Upregulation of LC3B2 expression in human MCF7 cells at 10 uM after 24 hrs by Western blot analysis", "type": "functional, cell-based", "procedure,_shortened": "as §1"}, "MCF7 [14]": {"tested_on": "MCF7", "test": "Induction of apoptosis in human MCF7 cells assessed as increase in subdiploid population at 10 uM after 24 hrs in presence of chloroquine by TUNEL assay", "type": "functional, cell-based"}, "HT-29": {"tested_on": "HT-29", "test": "Cytotoxicity against human HT-29 cells assessed as growth inhibition after 72 hrs by MTT assay", "type": "functional", "settings": "HT-29, 72 h", "procedure,_shortened": "as §3"}, "CCRF-CEM [15]": {"tested_on": "CCRF-CEM", "test": "Potency index, ratio of methylseleninic acid GI50 to compound GI50 for human CCRF-CEM cells", "type": "functional"}, "MCF7 [16]": {"tested_on": "MCF7", "test": "Potency index, ratio of etoposide GI50 to compound GI50 for human MCF7 cells", "type": "functional"}, "MCF7 [17]": {"tested_on": "MCF7", "test": "Upregulation of LC3B1 expression in human MCF7 cells at 10 uM after 24 hrs by Western blot analysis", "type": "functional, cell-based", "procedure,_shortened": "as §1"}, "CCRF-CEM [18]": {"tested_on": "CCRF-CEM", "test": "Potency index, ratio of etoposide GI50 to compound GI50 for human CCRF-CEM cells", "type": "functional"}, "[19]": {"test": "Cytotoxicity against human 184B5 cells assessed as growth inhibition after 72 hrs by MTT assay", "type": "cell-based", "procedure,_shortened": "as §3"}, "MCF7 [20]": {"tested_on": "MCF7", "test": "Cell cycle arrest in human MCF7 cells assessed as accumulation at G2/M-phase at 10 to 20 uM after 24 hrs by TUNEL assay relative to control", "type": "functional", "procedure,_shortened": "as §4"}, "PC-3": {"tested_on": "PC-3", "test": "Cytotoxicity against human PC3 cells assessed as growth inhibition after 72 hrs by MTT assay", "type": "functional", "settings": "PC-3, 72 h", "procedure,_shortened": "as §3"}, "MCF7 [21]": {"tested_on": "MCF7", "test": "Potency index, ratio of methylseleninic acid GI50 to compound GI50 for human MCF7 cells", "type": "functional"}, "[22]": {"test": "Cytotoxicity against human BEAS2B cells assessed as growth inhibition after 72 hrs by MTT assay", "type": "cell-based", "settings": "BEAS-2B cells", "procedure,_shortened": "as §3"}}, "note": "Active and inactive are the calls of the source. No cut-off for these calls is given here.", "data": [{"smiles": "COc1cc(OC)cc(C(=O)NC(=[Se])Nc2ccc([Se][Se]c3ccc(NC(=[Se])NC(=O)c4cc(OC)cc(OC)c4)cc3)cc2)c1", "values": [{"measurement": "Activity", "setting": "MCF7 [1]", "value": "Active"}, {"measurement": "Activity", "setting": "MCF7 [2]", "value": "Active"}, {"measurement": "selectivity ratio", "setting": "[3]", "value": 0.48}, {"measurement": "Activity", "setting": "MCF7 [4]", "value": "inactive"}, {"measurement": "Activity", "setting": "MCF7 [5]", "value": "<10", "unit": "%"}, {"measurement": "selectivity ratio", "setting": "[6]", "value": 69700}, {"measurement": "GI50", "setting": "K562", "value": "> 100", "unit": "µM"}, {"measurement": "RatioGI50", "setting": "MCF7 [7]", "value": "≥ 100"}, {"measurement": "Activity", "setting": "MCF7 [8]", "value": "Active"}, {"measurement": "GI50", "setting": "Calu-1", "value": 20.2, "unit": "µM"}, {"measurement": "Activity", "setting": "MCF7 [9]", "value": "Active"}, {"measurement": "GI50", "setting": "CCRF-CEM [10]", "value": 0.0935, "unit": "µM"}, {"measurement": "GI50", "setting": "MCF7 [11]", "value": 0.000151, "unit": "µM"}, {"measurement": "RatioGI50", "setting": "CCRF-CEM [12]", "value": "≥ 10"}, {"measurement": "Activity", "setting": "MCF7 [13]", "value": "Active"}, {"measurement": "Activity", "setting": "MCF7 [14]", "value": "inactive"}, {"measurement": "GI50", "setting": "HT-29", "value": 17.1, "unit": "µM"}, {"measurement": "RatioGI50", "setting": "CCRF-CEM [15]", "value": "≥ 10"}, {"measurement": "RatioGI50", "setting": "MCF7 [16]", "value": "≥ 100"}, {"measurement": "Activity", "setting": "MCF7 [17]", "value": "Active"}, {"measurement": "RatioGI50", "setting": "CCRF-CEM [18]", "value": "≥ 10"}, {"measurement": "GI50 at 72 h", "setting": "[19]", "value": 10.5, "unit": "µM"}, {"measurement": "Activity", "setting": "MCF7 [20]", "value": ">40", "unit": "%"}, {"measurement": "GI50", "setting": "PC-3", "value": 0.0785, "unit": "µM"}, {"measurement": "RatioGI50", "setting": "MCF7 [21]", "value": "≥ 100"}, {"measurement": "GI50 at 72 h", "setting": "[22]", "value": 9.72, "unit": "µM"}]}]}
